From ChEMBL document CHEMBL1123882, “Potential antitumor agents. 51. Synthesis and antitumor activity of substituted phenazine-1-carboxamides” (J Med Chem, 1987)
pIC50: −log10 of the molar value.

system: Lewis lung carcinoma cell line; test: (§1) Average increase in life span of treated animals over control groups of tumor-bearing untreated animals when given at optimal dose; NA means no significant activity (in vivo); format: functional, organism-based; details: Mus musculus
Summary of the method: (§2)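 Mice received drug ip as a solution in 0.1 mL 30% v/v EtOH/water at the optimal dose. For P388, 10^6 cells were inoculated ip and drug given on days 1, 5 and 9. For LL, 10^6 cells were inoculated iv and drug given on days 5, 9 and 13. ILS is the mean life-span increase over untreated tumor-bearing controls, significant above 20% (P388) or 40% (LL). Groups were of six. NA means no significant activity up to acutely toxic doses.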

Compound	ILS max	ILSmax
Cc1cccc2nc3c(C(=O)NCCN(C)C)cccc3nc12	Not significant	–
COc1cc(C(=O)NCCN(C)C)c2nc3ccccc3nc2c1	Not significant	–
COc1ccc2nc3cccc(C(=O)NCCN(C)C)c3nc2c1	Not significant	–
CCN(CC)CCNC(=O)c1cccc2nc3ccccc3nc12	Not significant	–
COc1ccc2nc3c(C(=O)NCCN(C)C)cccc3nc2c1	–	Not significant
O=C(NCCNCCO)c1cccc2nc3ccccc3nc12	Not significant	–
CN(C)CCNC(=O)c1cccc2nc3cc(Cl)ccc3nc12	–	Not significant
Cc1ccc2nc3c(C(=O)NCCN(C)C)cccc3nc2c1	Not significant	–
CN(C)CCNC(=O)c1cc2ccccc2c2nc3ccccc3nc12	Not significant	–
CN(C)CCNC(=O)c1cccc2nc3c(ccc4ccccc43)nc12	Not significant	–

system: P388; test: as §1; format: functional, organism-based; details: Mus musculus; summary of the method: as §2

Compound	ILSmax	ILS max
COc1ccc(C(=O)NCCN(C)C)c2nc3ccccc3nc12	Not significant	–
COc1cccc2nc3c(C(=O)NCCN(C)C)cccc3nc12	Not significant	–
COc1ccc2nc3c(C(=O)NCCN(C)C)cccc3nc2c1	Not significant	–
O=C(NCCNCCO)c1cccc2nc3ccccc3nc12	–	Not significant
CN(C)CCNC(=O)c1c(Cl)ccc2nc3ccccc3nc12	Not significant	–

system: L1210; test: Nanomolar concentration required to reduce the growth of L1210 cells in culture to 50% of control values after 70 h (in vitro); format: functional, cell-based; details: Mus musculus, L1210, 70 h
Summary of the method: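 L1210 cells were grown in culture with drug for 70 h. IC50 is the drug concentration (nM) reducing growth to 50% of control values.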

Compound	pIC50
Cc1cccc2nc3c(C(=O)NCCN(C)C)cccc3nc12	6.09
COc1cc(C(=O)NCCN(C)C)c2nc3ccccc3nc2c1	6.08
COc1ccc2nc3cccc(C(=O)NCCN(C)C)c3nc2c1	5.98
Cc1ccc2nc3cccc(C(=O)NCCN(C)C)c3nc2c1	6.20
COc1ccc(C(=O)NCCN(C)C)c2nc3ccccc3nc12	6.26
CN(C)CCNC(=O)c1cccc2nc3ccc4ccccc4c3nc12	7.48
CCN(CC)CCNC(=O)c1cccc2nc3ccccc3nc12	5.68
CN(C)CCNC(=O)c1cccc2nc3ccc(Cl)cc3nc12	6.17
CN(C)CCNC(=O)c1cc(Cl)cc2nc3ccccc3nc12	6.80
COc1cccc2nc3c(C(=O)NCCN(C)C)cccc3nc12	5.30
CN(C)CCNC(=O)c1cccc2nc3c(Cl)cccc3nc12	6.11
COc1cccc2nc3cccc(C(=O)NCCN(C)C)c3nc12	7.32
CN(C)CCNC(=O)c1cccc2nc3ccccc3nc12	5.85
COc1ccc2nc3c(C(=O)NCCN(C)C)cccc3nc2c1	5.39
O=C(NCCNCCO)c1cccc2nc3ccccc3nc12	5.70
CN(C)CCNC(=O)c1cccc2nc3cc(Cl)ccc3nc12	5.94
Cc1ccc2nc3c(C(=O)NCCN(C)C)cccc3nc2c1	5.82
CN(C)CCNC(=O)c1cc2ccccc2c2nc3ccccc3nc12	6.77
CN(C)CCNC(=O)c1cccc2nc3c(ccc4ccccc43)nc12	6.51
CN(C)CCNC(=O)c1c(Cl)ccc2nc3ccccc3nc12	4.83

system: P388; test: Optimal dose in mg/kg administered intraperitoneally on days 1,5 and 9 required to inhibit the growth of P388 leukemia cells was determined (in vivo); format: functional, Mus musculus; details: not given
Summary of the method: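 Mice were inoculated ip with 10^6 P388 cells. Drug was given ip as a solution in 0.1 mL 30% v/v EtOH/water on days 1, 5 and 9. The optimal dose (mg/kg per day) is the one giving maximal increase in life span; survivors were scored at 50 days, in groups of six.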

Compound	OD
Cc1cccc2nc3c(C(=O)NCCN(C)C)cccc3nc12	150 mg/kg/day
COc1cc(C(=O)NCCN(C)C)c2nc3ccccc3nc2c1	100 mg/kg/day
COc1ccc2nc3cccc(C(=O)NCCN(C)C)c3nc2c1	100 mg/kg/day
Cc1ccc2nc3cccc(C(=O)NCCN(C)C)c3nc2c1	150 mg/kg/day
COc1ccc(C(=O)NCCN(C)C)c2nc3ccccc3nc12	225 mg/kg/day
CN(C)CCNC(=O)c1cccc2nc3ccc4ccccc4c3nc12	30 mg/kg/day
CCN(CC)CCNC(=O)c1cccc2nc3ccccc3nc12	225 mg/kg/day
CN(C)CCNC(=O)c1cccc2nc3ccc(Cl)cc3nc12	100 mg/kg/day
CN(C)CCNC(=O)c1cc(Cl)cc2nc3ccccc3nc12	150 mg/kg/day
COc1cccc2nc3c(C(=O)NCCN(C)C)cccc3nc12	150 mg/kg/day
CN(C)CCNC(=O)c1cccc2nc3c(Cl)cccc3nc12	150 mg/kg/day
COc1cccc2nc3cccc(C(=O)NCCN(C)C)c3nc12	100 mg/kg/day
CN(C)CCNC(=O)c1cccc2nc3ccccc3nc12	150 mg/kg/day
COc1ccc2nc3c(C(=O)NCCN(C)C)cccc3nc2c1	100 mg/kg/day
O=C(NCCNCCO)c1cccc2nc3ccccc3nc12	65 mg/kg/day
CN(C)CCNC(=O)c1cccc2nc3cc(Cl)ccc3nc12	65 mg/kg/day
Cc1ccc2nc3c(C(=O)NCCN(C)C)cccc3nc2c1	150 mg/kg/day
CN(C)CCNC(=O)c1cc2ccccc2c2nc3ccccc3nc12	65 mg/kg/day
CN(C)CCNC(=O)c1cccc2nc3c(ccc4ccccc43)nc12	45 mg/kg/day
CN(C)CCNC(=O)c1c(Cl)ccc2nc3ccccc3nc12	100 mg/kg/day

system: Lewis lung carcinoma cell line; test: (§3) Average increase in life span of treated animals over control groups of tumor-bearing untreated animals when given at optimal dose (in vivo); format: functional, Mus musculus; details: not given
Summary of the method: (§4)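 Mice inoculated ip with 10^6 P388 cells (drug ip on days 1, 5, 9) or iv with 10^6 Lewis lung cells (drug ip on days 5, 9, 13). Drug given as a solution in 0.1 mL 30% v/v EtOH/water, in mg/kg per day. Value is the average life-span increase versus untreated tumor-bearing controls at the optimal dose. Significance thresholds: ILS >20% (P388), >40% (LL). Groups of six.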

Compound	ILS max
Cc1ccc2nc3cccc(C(=O)NCCN(C)C)c3nc2c1	81
CN(C)CCNC(=O)c1cccc2nc3ccc4ccccc4c3nc12	56
CN(C)CCNC(=O)c1cccc2nc3ccc(Cl)cc3nc12	64
CN(C)CCNC(=O)c1cc(Cl)cc2nc3ccccc3nc12	63
CN(C)CCNC(=O)c1cccc2nc3c(Cl)cccc3nc12	49
COc1cccc2nc3cccc(C(=O)NCCN(C)C)c3nc12	128
CN(C)CCNC(=O)c1cccc2nc3ccccc3nc12	57

system: P388; test: as §3; format: functional, Mus musculus; details: not given; summary of the method: as §4

Compound	ILS max
Cc1cccc2nc3c(C(=O)NCCN(C)C)cccc3nc12	58
COc1cc(C(=O)NCCN(C)C)c2nc3ccccc3nc2c1	22
COc1ccc2nc3cccc(C(=O)NCCN(C)C)c3nc2c1	39
Cc1ccc2nc3cccc(C(=O)NCCN(C)C)c3nc2c1	60
CN(C)CCNC(=O)c1cccc2nc3ccc4ccccc4c3nc12	98
CCN(CC)CCNC(=O)c1cccc2nc3ccccc3nc12	43
CN(C)CCNC(=O)c1cccc2nc3ccc(Cl)cc3nc12	64
CN(C)CCNC(=O)c1cc(Cl)cc2nc3ccccc3nc12	106
CN(C)CCNC(=O)c1cccc2nc3c(Cl)cccc3nc12	56
COc1cccc2nc3cccc(C(=O)NCCN(C)C)c3nc12	106
CN(C)CCNC(=O)c1cccc2nc3ccccc3nc12	88
CN(C)CCNC(=O)c1cccc2nc3cc(Cl)ccc3nc12	20
Cc1ccc2nc3c(C(=O)NCCN(C)C)cccc3nc2c1	29
CN(C)CCNC(=O)c1cc2ccccc2c2nc3ccccc3nc12	84
CN(C)CCNC(=O)c1cccc2nc3c(ccc4ccccc43)nc12	29

system: Lewis lung carcinoma cell line; test: Optimal dose required after intraperitoneal administration on days 5,9 and 13 to inhibit the growth of lewis lung carcinoma (LL) cells was determined (in vivo); format: functional, Mus musculus; details: not given
Summary of the method: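 Mice were inoculated iv with 10^6 Lewis lung cells. Drug was given ip in 0.1 mL 30% v/v EtOH/water on days 5, 9 and 13. The optimal dose (mg/kg per day) is the one giving maximal increase in life span; survivors were scored at 60 days, in groups of six.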

Compound	OD
Cc1cccc2nc3c(C(=O)NCCN(C)C)cccc3nc12	150 mg/kg/day
COc1cc(C(=O)NCCN(C)C)c2nc3ccccc3nc2c1	150 mg/kg/day
COc1ccc2nc3cccc(C(=O)NCCN(C)C)c3nc2c1	150 mg/kg/day
Cc1ccc2nc3cccc(C(=O)NCCN(C)C)c3nc2c1	225 mg/kg/day
CN(C)CCNC(=O)c1cccc2nc3ccc4ccccc4c3nc12	45 mg/kg/day
CCN(CC)CCNC(=O)c1cccc2nc3ccccc3nc12	150 mg/kg/day
CN(C)CCNC(=O)c1cccc2nc3ccc(Cl)cc3nc12	100 mg/kg/day
CN(C)CCNC(=O)c1cc(Cl)cc2nc3ccccc3nc12	150 mg/kg/day
CN(C)CCNC(=O)c1cccc2nc3c(Cl)cccc3nc12	150 mg/kg/day
COc1cccc2nc3cccc(C(=O)NCCN(C)C)c3nc12	100 mg/kg/day
CN(C)CCNC(=O)c1cccc2nc3ccccc3nc12	150 mg/kg/day
COc1ccc2nc3c(C(=O)NCCN(C)C)cccc3nc2c1	150 mg/kg/day
O=C(NCCNCCO)c1cccc2nc3ccccc3nc12	65 mg/kg/day
CN(C)CCNC(=O)c1cccc2nc3cc(Cl)ccc3nc12	65 mg/kg/day
Cc1ccc2nc3c(C(=O)NCCN(C)C)cccc3nc2c1	100 mg/kg/day
CN(C)CCNC(=O)c1cc2ccccc2c2nc3ccccc3nc12	65 mg/kg/day
CN(C)CCNC(=O)c1cccc2nc3c(ccc4ccccc43)nc12	45 mg/kg/day

system: not listed separately; test: Lipophilicity (HPLC); format: physicochemical; details: not given

Compound	Rm
Cc1cccc2nc3c(C(=O)NCCN(C)C)cccc3nc12	-0.01
COc1cc(C(=O)NCCN(C)C)c2nc3ccccc3nc2c1	-0.25
COc1ccc2nc3cccc(C(=O)NCCN(C)C)c3nc2c1	-0.33
Cc1ccc2nc3cccc(C(=O)NCCN(C)C)c3nc2c1	-0.2
COc1ccc(C(=O)NCCN(C)C)c2nc3ccccc3nc12	-0.41
CN(C)CCNC(=O)c1cccc2nc3ccc4ccccc4c3nc12	-0.05
CCN(CC)CCNC(=O)c1cccc2nc3ccccc3nc12	0.09
CN(C)CCNC(=O)c1cccc2nc3ccc(Cl)cc3nc12	-0.2
CN(C)CCNC(=O)c1cc(Cl)cc2nc3ccccc3nc12	-0.06
COc1cccc2nc3c(C(=O)NCCN(C)C)cccc3nc12	-0.44
CN(C)CCNC(=O)c1cccc2nc3c(Cl)cccc3nc12	-0.18
COc1cccc2nc3cccc(C(=O)NCCN(C)C)c3nc12	-0.42
CN(C)CCNC(=O)c1cccc2nc3ccccc3nc12	-0.29
COc1ccc2nc3c(C(=O)NCCN(C)C)cccc3nc2c1	-0.27
O=C(NCCNCCO)c1cccc2nc3ccccc3nc12	-0.32
CN(C)CCNC(=O)c1cccc2nc3cc(Cl)ccc3nc12	-0.13
Cc1ccc2nc3c(C(=O)NCCN(C)C)cccc3nc2c1	-0.18
CN(C)CCNC(=O)c1cc2ccccc2c2nc3ccccc3nc12	0.11
CN(C)CCNC(=O)c1cccc2nc3c(ccc4ccccc43)nc12	-0.32
CN(C)CCNC(=O)c1c(Cl)ccc2nc3ccccc3nc12	-0.27
